LANA-H2B inh: blocks KSHV LANA binding to histone H2A/H2B; inhibition, % (concentration not given with the values); cell-free LANA-H2A/H2B peptide, fluorescence polarization; 320,000 tested, 0.6% active; Q9QR71; in the data active = inhibition mostly above about 10%, no sharp cut-off; inactive = mostly below about 6.7%
RanGTP-Impb inh: inhibitors of RanGTP-importin-beta interaction, primary screen, biochemical, FRET, CFP-Ran, YFP-importin-beta, homogeneous; inhibition, % (no concentration beside the values); cell-free CFP-Ran/YFP-importin-beta FRET ratio; 300,000 tested, 1.1% active;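 active = more than half of the replicate wells show a fall in the fluorescence ratio signal beyond about 16%, limit read from the data, passing the limit was not always enough; inconclusive = exactly half of the replicate wells pass the set limit; inactive = fewer than half of replicates pass the limit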
Runt-SMMHC FRET: blocks binding of human RUNX1 Runt domain to CBFb-SMMHC; Q01196+Q13951; Cerulean-Runt/Venus-CBFb-SMMHC FRET ratio 530/480, 1 h; inhibition, % at 20 µM; 220,000 tested, 0.74% active; AID 1434;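 active = mean inhibition across duplicate retests at 20 µM reaching about 50%, limit read from the data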;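 also: inhibitors lower the FRET ratio by blocking Runt binding to CBFb-SMMHC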
Target sequence (Q01196 whole entry, looked up, the tested form may be a part): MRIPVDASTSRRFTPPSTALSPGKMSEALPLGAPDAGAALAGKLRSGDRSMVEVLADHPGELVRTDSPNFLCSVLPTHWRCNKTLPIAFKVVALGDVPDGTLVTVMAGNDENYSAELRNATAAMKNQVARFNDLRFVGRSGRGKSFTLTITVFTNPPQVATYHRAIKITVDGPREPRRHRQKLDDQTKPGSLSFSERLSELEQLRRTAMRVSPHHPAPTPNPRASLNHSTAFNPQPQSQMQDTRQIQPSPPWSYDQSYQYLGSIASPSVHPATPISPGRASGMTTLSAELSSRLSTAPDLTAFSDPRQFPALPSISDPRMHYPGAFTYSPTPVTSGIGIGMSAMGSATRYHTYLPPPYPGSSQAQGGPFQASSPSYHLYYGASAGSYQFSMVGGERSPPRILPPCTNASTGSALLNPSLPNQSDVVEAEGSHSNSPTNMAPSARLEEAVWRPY
Target sequence (Q13951 whole entry, looked up, the tested form may be a part): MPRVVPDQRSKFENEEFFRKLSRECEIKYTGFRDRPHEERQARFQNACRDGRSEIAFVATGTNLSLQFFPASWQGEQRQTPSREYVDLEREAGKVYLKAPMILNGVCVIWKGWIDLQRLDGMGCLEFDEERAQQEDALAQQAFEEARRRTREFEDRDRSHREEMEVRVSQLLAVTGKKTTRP
CaV13 ICDI inh: Primary screen for inhibitors of IQ motif and Ca2+-dependent inactivation inhibitor domain binding in CACNA1D, Förster resonance energy transfer in living cells, …; HEK cells, CFP/YFP FRET ICDI-IQ, plate reader, 10 min; percent FRET-ratio fall versus neutral wells; inhibition, % at 12.3 µM; 340,000 tested, 0.098% active;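 active = mean replicate inhibition of at least 30% and at least 1% of replicates passing that level; inconclusive = only one of the two criteria is met; inactive = neither criterion is met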
Runt-CBFb FRET: Runt domain-CBFb interaction inhibition | 220,000 tested, 0.46% active | inhibition, % at 20 µM | Cerulean-Runt/Venus-CBFb FRET ratio 530/480, 1 h | AID 1496 | Q01196+Q13951;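 active = inhibition over about 50% at 20 µM in the single-dose screen, limit read from the data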
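Reagent – Venus-CBFb binding partner, 100 nM · Assay system – Cerulean-tagged RUNX1 Runt domain (FRET donor) fusion protein · Input – 100 nM per protein · Incubation – two 1 h room-temperature incubations shielded from light · Measured by – FRET fluorescence · Medium – Tris buffer pH 7.5 with salts and BSA · Benchmarks – unlabeled CBFb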
HDAC3 inh: blocks human histone deacetylase 3; O15379; recombinant HDAC3, fluorogenic peptide/trypsin coupled, fluorescence; inhibition, % at 8.3 µM; 320,000 tested, 0.15% active; AID 2718; in the data active = inhibition above about 26%, passing the limit was not always enough; inconclusive = no clear call, values can overlap the other calls
YIC counter: counter-screen: alters YIC FRET probe signal; shares compounds with RanGTP-Impb inh; IC50, µM; 1,000 tested, 40% active; Purified YIC probe, intramolecular FRET ratio YFP/CFP;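 active = fitted half-maximal inhibitory concentration no more than tenfold above the top dose tested; inconclusive = flat fit with 30 to 70% activity, or poor fit; inactive = half-maximal concentration beyond tenfold above the top dose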
Of the large screens only hits and unclear results are named; the others gave an inactive call (follow-up assays come after a bar, where shown). Shown are actives, neighbours in structure and some others; about 1.9% of the full set was active somewhere.

Cc1cccc(-n2c(C)cc(/C=C3\C(=N)N4N=C(CC(C)C)SC4=NC3=O)c2C)c1	RanGTP-Impb inh 26 | YIC counter inactive
Cc1onc(-c2ccccc2)c1-c1ccnn1C(=O)NC(C)C	none
Cc1c(Cl)c([N+](=O)[O-])nn1CCCC(=O)Nc1sc2c(c1C(N)=O)CCC(C)C2 (stereo not given)	RanGTP-Impb inh 24 | YIC counter inactive
O=C(O)c1cccc(Nc2c3ccccc3nc3ccccc23)c1	RanGTP-Impb inh 20 (no result: Runt-SMMHC FRET, Runt-CBFb FRET) | YIC counter inactive
CCCCn1cnc2c(SCc3ccc([N+](=O)[O-])cc3)nc(N)nc21	none (no result: LANA-H2B inh, RanGTP-Impb inh, Runt-SMMHC FRET, Runt-CBFb FRET, HDAC3 inh)
Cc1noc(C)c1NC(=O)N(C)C[C@H]1OCCCC[C@@H](C)Oc2ccc(NC(=O)Nc3ccc(F)cc3)cc2C(=O)N([C@@H](C)CO)C[C@H]1C	none (no result: LANA-H2B inh, RanGTP-Impb inh, Runt-SMMHC FRET, Runt-CBFb FRET, HDAC3 inh)
Cc1cccc2cc(C#N)c(NCCNC(=S)NCCCN3CCOCC3)nc12	RanGTP-Impb inh 18.7, Runt-SMMHC FRET 64.1 | YIC counter 48.1
CCN(C(=O)c1c(C)cc(=O)oc1C)c1ccc2c(c1)OCO2	RanGTP-Impb inh 17.3 (no result: HDAC3 inh) | YIC counter inactive
O=C(N=C1SC2CS(=O)(=O)CC2N1c1ccc(F)c(Cl)c1)C1CC1 (stereo not given)	none (no result: Runt-SMMHC FRET, Runt-CBFb FRET)
CCOc1ccc(C2C3=C(CCCC3=O)Nc3nc(C(F)(F)F)nn32)cc1OC (stereo not given)	none (no result: CaV13 ICDI inh)
C[C@@H]1CCCCO[C@H](CN(C)C(=O)c2ccncc2)[C@H](C)CN([C@@H](C)CO)C(=O)c2cc(NC(=O)c3ccccc3)ccc2O1	none (no result: LANA-H2B inh, RanGTP-Impb inh, Runt-SMMHC FRET, Runt-CBFb FRET, HDAC3 inh)
O=C(NCc1ccccc1)C(c1ccc(F)cc1)N1CCN(CCN2CCOCC2)CC1 (stereo not given)	none (no result: LANA-H2B inh, RanGTP-Impb inh, Runt-SMMHC FRET, Runt-CBFb FRET, HDAC3 inh)
CC(C)Sc1nnc(CNC(=O)C23CC4CC(CC(C4)C2)C3)n1C1CCCCC1	RanGTP-Impb inh 20 | YIC counter inactive
CCOC(=O)/C(C#N)=C1/C=Nc2ccccc2N1	RanGTP-Impb inh 26.6 | YIC counter inactive
O=C(CCCO)NNc1c2ccccc2nc2ccccc12	RanGTP-Impb inh 25 | YIC counter inactive
O=C(CN1C(=O)COc2ccccc21)NCCN1CCC(Cc2ccccc2)CC1	none
C/C(Sc1nnc(Cc2ccccc2)o1)=C(\O)c1ccccc1	none (no result: LANA-H2B inh, RanGTP-Impb inh, Runt-SMMHC FRET, Runt-CBFb FRET, HDAC3 inh)
O=S1(=O)CC(N2CCCCC2)CN1Cc1ccccc1 (stereo not given)	none (no result: LANA-H2B inh, RanGTP-Impb inh, Runt-SMMHC FRET, Runt-CBFb FRET, HDAC3 inh)
COc1ccccc1N1CCN(C2CCCN(Cc3ccc(Cl)cc3)C2)CC1 (stereo not given)	none (no result: Runt-SMMHC FRET, Runt-CBFb FRET)
O=[N+]([O-])c1ccc(Nc2c3ccccc3nc3ccccc23)cc1	RanGTP-Impb inh 25 (no result: LANA-H2B inh, HDAC3 inh) | YIC counter inactive
O=c1c2ccccc2nc(-c2ccco2)n1Cc1ccccc1	none
Cc1cccc2c1CC(C)(C)N/C2=C\C(N)=O	none
O=[N+]([O-])c1cc(CN2CCCC2)ccc1Sc1ccc(Cl)cc1	RanGTP-Impb inh 19 | YIC counter inactive

Assay outcomes: PubChem BioAssay, several laboratories
